# “And” between values parts separate entries of the source, which are not always exact repeats. Equal entries are not always repeated. Where a SMILES comes first, the peptide text is derived from it. The star is where a group is joined. Cbz = O=C(OCc1ccccc1)*
# Target: T1, C-C chemokine receptor type 3 (Homo sapiens, UniProt P51677)
# T1 sequence (P51677 whole entry): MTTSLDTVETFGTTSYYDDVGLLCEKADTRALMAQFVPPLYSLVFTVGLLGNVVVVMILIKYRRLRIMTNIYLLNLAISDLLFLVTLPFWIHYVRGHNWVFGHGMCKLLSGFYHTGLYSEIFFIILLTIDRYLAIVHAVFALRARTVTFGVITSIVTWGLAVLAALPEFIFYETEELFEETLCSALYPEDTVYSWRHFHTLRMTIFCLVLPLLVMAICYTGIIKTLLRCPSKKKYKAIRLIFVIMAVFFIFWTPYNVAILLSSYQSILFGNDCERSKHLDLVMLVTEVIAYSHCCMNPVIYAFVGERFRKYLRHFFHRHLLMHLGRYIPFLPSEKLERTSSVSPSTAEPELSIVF
# Assay: […] against C-C chemokine receptor type 3 by displacing Eotaxin radioligand, using [Ca2+] mobilization assay
# Format: functional
# Summary of the method: (§1)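 Functional antagonism was tested in RBL-2H3 cells expressing CCR3. Cells were challenged with eotaxin or eotaxin-2, and the resulting rise in intracellular Ca2+ was measured. Inhibition of this calcium mobilization is reported as an IC50 in nM.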
row,IC50 [nM],SMILES
1,38,COC(=O)[C@H](Cc1ccc([N+](=O)[O-])cc1)NC(=O)c1cccc2ccccc12

# Target: T1, C-C chemokine receptor type 3
# Assay: Inhibitory activity against human eosinophil C-C chemokine receptor type 3 using [125I]- human eotaxin as the radioligand
# Summary of the method: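 Competition binding on CCR3 from purified human eosinophils as receptor source, with [125I]human eotaxin as radioligand; IC50 taken as displacement of radioligand binding.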
row,SMILES,IC50 [nM]
1,CCOC(=O)[C@H](Cc1ccc(O)cc1)NC(=O)[C@H](Cc1ccccc1)NC(=O)OCc1ccccc1 (Cbz-Phe-Tyr-OEt),6250
2,CCOC(=O)[C@H](Cc1ccc(O)cc1)NC(=O)[C@H](CO)NC(=O)OCc1ccccc1 (Cbz-Ser-Tyr-OEt),> 25000
3,CCOC(=O)[C@H](Cc1ccc(O)cc1)NC(=O)c1ccccn1,1700
4,CCOC(=O)[C@H](Cc1ccc(O)cc1)NS(=O)(=O)c1ccc(C)cc1,16000
5,CCOC(=O)[C@@H](NC(=O)c1ccccc1)c1ccccc1,> 20000
6,CCOC(=O)[C@H](CCc1ccccc1)NC(=O)c1ccccc1,5950
7,O=C(N[C@@H](Cc1ccc([N+](=O)[O-])cc1)C(=O)NCc1ccccc1)c1cccc2ccccc12,4000
8,CCOC(=O)[C@H](Cc1ccc(O)cc1)NC(=O)Nc1ccccc1,> 33000
9,CCOC(=O)[C@H](Cc1ccc(O)cc1)NC(=O)[C@H](CC(N)=O)NC(=O)OCc1ccccc1 (Cbz-Asn-Tyr-OEt),> 25000
10,CCCC(=O)[C@H](Cc1ccc([N+](=O)[O-])cc1)NC(=O)c1cccc2ccccc12,> 33000
11,CCOC(=O)[C@H](Cc1cc(I)c(O)c(I)c1)NC(=O)c1ccccc1,535
12,CCOC(=O)[C@H](Cc1ccc(O)cc1)NC(=O)Cc1ccccc1,2600
13,CCOC(=O)[C@@H](Cc1ccc(O)cc1)NC(=O)c1ccccc1,> 50000
14,CN(C)C(=O)[C@H](Cc1ccc([N+](=O)[O-])cc1)NC(=O)c1cccc2ccccc12,> 33000
15,CCOC(=O)[C@H](C)NC(=O)c1ccccc1,9000
16,CCOC(=O)[C@H](Cc1ccc(O)cc1)NC(=O)[C@H](CCC(N)=O)NC(=O)OCc1ccccc1 (Cbz-Gln-Tyr-OEt),> 25000

# The next molecules have a lower IC50 than those just listed; values first:
row,IC50 [nM],SMILES
1,8,CCOC(=O)[C@H](Cc1ccc([N+](=O)[O-])cc1)NC(=O)c1cccc2ccccc12
2,49,CCOC(=O)[C@H](Cc1ccc([N+](=O)[O-])cc1)NC(=O)c1ccccc1
3,325,CCOC(=O)[C@H](Cc1c[nH]c2ccccc12)NC(=O)c1ccccc1
4,80,CCOC(=O)[C@H](Cc1ccc(O)cc1)NC(=O)c1cccc2ccccc12
5,21,CC(C)OC(=O)[C@H](Cc1ccc([N+](=O)[O-])cc1)NC(=O)c1cccc2ccccc12
6,3,CCOC(=O)[C@H](Cc1ccc([N+](=O)[O-])cc1)NC(=O)c1ccc(C)cc1C
7,383,CCOC(=O)[C@H](Cc1ccc(O)cc1)NC(=O)c1ccccc1
8,5,COC(=O)[C@H](Cc1ccc([N+](=O)[O-])cc1)NC(=O)c1cccc2ccccc12
9,190,CCOC(=O)[C@H](Cc1ccccc1)NC(=O)c1ccccc1
10,57,CC(C)(C)OC(=O)[C@H](Cc1ccc([N+](=O)[O-])cc1)NC(=O)c1cccc2ccccc12
11,18,O=C(N[C@@H](Cc1ccc([N+](=O)[O-])cc1)C(=O)OCc1ccccc1)c1cccc2ccccc12

# Target: T1, C-C chemokine receptor type 3
# Assay: […] activity against C-C chemokine receptor type 3 by displacing [125I]-MCP-4 radioligand, using CCR3 binding assay
row,IC50 [nM],SMILES
1,7,COC(=O)[C@H](Cc1ccc([N+](=O)[O-])cc1)NC(=O)c1cccc2ccccc12

# Target: T1, C-C chemokine receptor type 3
# Assay: […] activity against C-C chemokine receptor type 3 by displacing Eotaxin-2 radioligand, using [Ca2+] mobilization assay
# Format: functional
# Summary of the method: as §1
row,IC50,SMILES
1,35 nM and 20 nM,COC(=O)[C@H](Cc1ccc([N+](=O)[O-])cc1)NC(=O)c1cccc2ccccc12
